From the RNAGym collection of RNA variant scans (doi:10.1126/science.aae0568) come the findings set out here.

The chains are these.
B1: tRNA (parent)
chain: GUUCCGUUGGCGUAAUGGUAACGCGUCUCCCUCCUAAGGAGAAGACUGCGGGUUCGAGUCCCGUACGGAACG

Variants at the floor of the assay were thinned out.

In this data set the parent is B1. The data set can be described thus: yeast fitness relative to wild type (ratio to wild type); higher = fitter; tRNA-Arg(CCU), competitive growth, 37 C, YPD. The gist of the method:
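For this measurement, the tRNA-Arg(CCU) gene was varied by chemical synthesis at a 3% per-site mutation rate across 69 sites, and each variant was placed at the native genomic locus in Saccharomyces cerevisiae. The pooled strains went through a 24-hour competition in YPD at 37°C in six parallel replicates, with amplicons from start and end populations read by 100-nucleotide paired-end sequencing. Darwinian fitness relative to wild type followed from the change in each genotype's frequency. Genotypes needed ≥ 100 starting reads, and estimates < 0.5 were set to 0.5.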
Regarding U3A G23C, the yeast fitness was determined as 0.653.

U3A U8A C31G A40C G58C C62A G68A: the yeast fitness was not above 0.5.

As to U3C A15G G25C C66G, the yeast fitness was not above 0.5.

With U3A G17C G38A, the yeast fitness was determined as 0.557.

U3A U13A G23C A36C: the yeast fitness worked out at 0.529.

On to U3C C4G, for which the yeast fitness was 0.891.

On to U3C C22A C33A, for which the yeast fitness was not above 0.5.

In the case of U3C A40U C49A, the yeast fitness was 0.577.

Consider U3A G25A, for which the yeast fitness is 1.09.

Turning to U3C C4U A20C A21U C27G A42U G52A, the yeast fitness is not above 0.5.

For the variant U3C A21G C46A G56A, the yeast fitness is not above 0.5.

With U3A U13G A70C, the yeast fitness is 0.784.

Take U3C A14G C34G A43C: the yeast fitness is not above 0.5.

Regarding U3C C22A A45C C62G A65U, the yeast fitness was 0.64.

For the variant U3C A21G C27A A36U A40G, the yeast fitness was not above 0.5.

For U3C A37U G52A, the yeast fitness is not above 0.5.

Take U3C C5G C30G A36C: the yeast fitness was not above 0.5.

As to U3C A14G C22A C27G G39C, the yeast fitness was not above 0.5.

In the case of U3C C11A U19G C24A A40C A45U, the yeast fitness was not above 0.5.

For U3A U16C A20C G67A, the yeast fitness worked out at 0.541.

For the variant U3A U32C, the yeast fitness stood at 1.

U3A U16A C22U U35A A36C G38U G48C: the yeast fitness was not above 0.5.

On to U3A U64C G68C, for which the yeast fitness came to 0.586.

As for U3C C5A U8A G25A A45G, the yeast fitness was not above 0.5.

As to U3A U59C, the yeast fitness is 0.884.

U3C A15G: the yeast fitness amounted to 1.03.

U3A G12C U13C A69U: the yeast fitness is 1.13.

With U3A G12C U13C A69C, the yeast fitness came out at 0.732.

With U3C A21G A43U, the yeast fitness is 0.989.

Consider U3C C24G G50C G68C, for which the yeast fitness is not above 0.5.

For U3A U13C, the yeast fitness stood at 0.955.

For the variant U3A U13G, the yeast fitness came out at 0.729.

On to U3A U13A, for which the yeast fitness was 1.04.

Turning to U3A G12C A21C A36C G68C, the yeast fitness was not above 0.5.

As to U3C C24G C31G C61G, the yeast fitness is not above 0.5.

As for U3C A21G C49U, the yeast fitness amounted to 1.02.

U3A G18C A43C G58C: the yeast fitness is not above 0.5.

U3A U7C C27G C29G C34U: the yeast fitness was determined as 0.528.

For the variant U3C A42C A65U, the yeast fitness is 0.651.

With U3C C5A C11G A20U G25C G56A G58A G67C, the yeast fitness was not above 0.5.

With U3C C4U A43U G58A, the yeast fitness was not above 0.5.

For U3C A21G U32C A43U, the yeast fitness came to 0.722.

For U3A U16C C33G, the yeast fitness is 0.661.

In the case of U3C C5G U19G C31A C46A G56A A57U, the yeast fitness is not above 0.5.

Regarding U3C C4A A15C C27G C33U C61G, the yeast fitness is not above 0.5.

U3C A15C C34G U47A C55U G68U: the yeast fitness is not above 0.5.

As for U3A G18A A45G A57C, the yeast fitness is not above 0.5.

With U3C C22U C31U, the yeast fitness is 0.691.

With U3C A42U, the yeast fitness is 0.9.

With U3C A42C, the yeast fitness was 0.85.

U3C A42G: the yeast fitness was found to be 0.883.

As to U3A G25C G67C, the yeast fitness turned out to be 0.567.

Turning to U3C A14U A37U C60A, the yeast fitness was 0.586.

As to U3C A20U U64A, the yeast fitness is 0.594.

U3C C5G A14U A43G G67C: the yeast fitness was not above 0.5.

As for U3C C5A A15U A20G, the yeast fitness was not above 0.5.

On to U3C C22G C31U U53C, for which the yeast fitness was not above 0.5.

In the case of U3C C11A C27G C33A, the yeast fitness was determined as 0.579.

In the case of U3A G50A, the yeast fitness came out at 0.853.

As for U3A G50C, the yeast fitness was determined as 0.727.

U3A U19A A57G: the yeast fitness stood at 0.751.

As to U3C A40C A45C, the yeast fitness was found to be 0.502.

Turning to U3A G38C, the yeast fitness is 0.611.

As to U3C A15C A43G C46G C66G A69G, the yeast fitness is not above 0.5.

On to U3C C5A G18C A45C G56C C60U G68U, for which the yeast fitness was not above 0.5.

In the case of U3A G68C, the yeast fitness is 0.822.

As for U3A G12C G58A, the yeast fitness amounted to 0.579.

Turning to U3A U8C C30G C33U, the yeast fitness is not above 0.5.

On to U3C A14G C30U A45C C46G A65G, for which the yeast fitness was not above 0.5.

Consider U3A U7C C62G G63C, for which the yeast fitness is 0.586.

For U3A G12C U28C G56A C60G, the yeast fitness is not above 0.5.

With U3C C5G A15G, the yeast fitness is not above 0.5.

Consider U3C A40U G63A A65G, for which the yeast fitness was found to be 0.549.

On to U3C C22G G25A, for which the yeast fitness worked out at 1.02.

For U3C A15G C30A A57G, the yeast fitness is not above 0.5.

As to U3A G48A G67A, the yeast fitness came to 0.541.

For the variant U3A U32G G39C G52C, the yeast fitness is not above 0.5.

For U3C C5G C11G A45C, the yeast fitness is not above 0.5.

As for U3C C4G C22G C33U A36C A40U, the yeast fitness was not above 0.5.

For the variant U3C C5G G67U, the yeast fitness turned out to be 0.542.

For the variant U3C C24U C55G A70U, the yeast fitness was not above 0.5.

As to U3C C11U C31U, the yeast fitness worked out at 0.782.

As for U3A U13C C29A A43G, the yeast fitness was not above 0.5.

Turning to U3A U7A A69U, the yeast fitness was not above 0.5.

Turning to U3A U19C C22G C31G A69C, the yeast fitness was not above 0.5.

For U3C C4G A20G A43G, the yeast fitness is not above 0.5.

U3C C11U A14C A21U A36C G58C: the yeast fitness was 0.562.

As for U3C C5U A37G A43C C62U, the yeast fitness is not above 0.5.

As to U3C A15U C34U A43G G68A A69U, the yeast fitness was not above 0.5.

On to U3A U54G, for which the yeast fitness is 0.595.

With U3C C5G G17A A40C U59C, the yeast fitness is not above 0.5.

U3C A14U A20C C30G C55U: the yeast fitness was not above 0.5.

Regarding U3C A14C A40U, the yeast fitness is not above 0.5.

With U3A G41C U53G, the yeast fitness was not above 0.5.

In the case of U3C A43U A45G, the yeast fitness turned out to be 0.567.

On to U3A G44C, for which the yeast fitness amounted to 0.879.

As for U3A G41A A69U, the yeast fitness is 0.617.

Turning to U3A G38A C66U, the yeast fitness was not above 0.5.

On to U3A U8A U13C C31G A40C, for which the yeast fitness was not above 0.5.

As to U3C A21G G38A G56A, the yeast fitness was not above 0.5.

Consider U3C A43U G44C U64C, for which the yeast fitness was determined as 0.567.

On to U3C C5U C33G C34U G38C U47A, for which the yeast fitness was not above 0.5.

For U3A U64G, the yeast fitness came out at 0.831.

Take U3A U64C: the yeast fitness amounted to 1.01.

With U3A U19A A70C, the yeast fitness stood at 0.812.

In the case of U3C C4U C24G C49U C60U C61A, the yeast fitness is not above 0.5.

In the case of U3C A70G, the yeast fitness stood at 0.944.

As to U3C A70C, the yeast fitness stood at 0.993.

Turning to U3C C5U C22U A40U A43U, the yeast fitness was not above 0.5.

In the case of U3A U26G C49A C60A, the yeast fitness was not above 0.5.

In the case of U3A U7A C22U C49A, the yeast fitness is not above 0.5.

For the variant U3A U8C A14C C61U, the yeast fitness was not above 0.5.

As for U3A G25A A69C, the yeast fitness was determined as 0.773.

As for U3C C11A C31A A42G G68C, the yeast fitness is not above 0.5.

U3A G18A C22U A65U: the yeast fitness was not above 0.5.

U3A G44A A45C U53A C55A U59C C62U: the yeast fitness is 0.534.

As for U3A G38C C49U, the yeast fitness was not above 0.5.

Consider U3C C24A C62A A65C, for which the yeast fitness was not above 0.5.

On to U3C A14C A20C, for which the yeast fitness was not above 0.5.

As for U3A G52A C60A A69G, the yeast fitness was not above 0.5.

As to U3C C24G, the yeast fitness was determined as 0.642.

Consider U3C A20U A69G, for which the yeast fitness stood at 0.612.

With U3C A14C A21G A37U C49A C60G, the yeast fitness was 0.629.

As for U3A G48A C49G, the yeast fitness is 0.574.

As for U3C A40U G58A, the yeast fitness came to 1.02.

On to U3A U35G A43U A57C, for which the yeast fitness was not above 0.5.

As for U3C C24U C55G, the yeast fitness was not above 0.5.

As to U3C C4G U8G C34U A37G, the yeast fitness was not above 0.5.

U3C C11A A21G U28C U32G: the yeast fitness was not above 0.5.

As to U3C C11U C46U, the yeast fitness came to 1.1.

Take U3C A37U G52A A57C C60A: the yeast fitness was not above 0.5.

Consider U3C C5G C61U, for which the yeast fitness is not above 0.5.

For the variant U3C A43C C61A, the yeast fitness worked out at 0.612.

In the case of U3C A43C C61U, the yeast fitness came to 0.707.

Turning to U3C C5G C34U, the yeast fitness is not above 0.5.

Turning to U3C C4U C24U C62U A69U, the yeast fitness amounted to 0.638.

On to U3A G51A U53C, for which the yeast fitness was determined as 0.648.

As to U3A G25C C34U G41A C49G, the yeast fitness is not above 0.5.

In the case of U3C A15U C34U A43G C49U, the yeast fitness was not above 0.5.

In the case of U3C A57G A69U, the yeast fitness was 0.599.

Regarding U3C A20C G23C G56C, the yeast fitness is not above 0.5.

Consider U3C A21U G67C, for which the yeast fitness was not above 0.5.

Turning to U3C C24G A43C G48A G58A G68C, the yeast fitness is not above 0.5.

With U3C A21G G44C G63C, the yeast fitness is not above 0.5.

With U3C C5G, the yeast fitness is 0.761.

For U3C C11U A40U G58A, the yeast fitness came out at 0.627.

Turning to U3C A14U A65C, the yeast fitness was not above 0.5.

Take U3C C22G C29A A42C: the yeast fitness is not above 0.5.

Regarding U3A G25A G58A, the yeast fitness came out at 0.782.

Take U3C A40U G58A A69C: the yeast fitness stood at 0.656.

For U3C A43U U53A, the yeast fitness was not above 0.5.

For the variant U3C A40G C46A U53C, the yeast fitness was determined as 0.663.

In the case of U3C A15G C49G, the yeast fitness amounted to 0.556.

Regarding U3A U32A U59G, the yeast fitness came out at 0.585.

For U3C A20G U64A A65G, the yeast fitness is not above 0.5.

For U3C A37C C62G, the yeast fitness turned out to be 0.548.

Regarding U3C A37C U64A, the yeast fitness came to 0.598.

On to U3A U16C C46U C49U, for which the yeast fitness was not above 0.5.

In the case of U3A U13A G23C A36C A70C, the yeast fitness was 0.596.

U3C A15C G17C C24A C31U U35C G68C: the yeast fitness was not above 0.5.

On to U3A G51A A65G A69C, for which the yeast fitness amounted to 0.544.

On to U3C A20U C30U A37G A70C, for which the yeast fitness is 0.708.

As for U3A G58C, the yeast fitness is 0.987.

In the case of U3A U16G C46U U54A, the yeast fitness is not above 0.5.

As for U3A U16C C33G C46U, the yeast fitness was not above 0.5.

Regarding U3A G38A G48A, the yeast fitness turned out to be 0.54.

On to U3A U16C, for which the yeast fitness came out at 0.824.
